# Calls of active or inactive are those of the source.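 The calls were made as follows, unless noted: active = fluorescence slope higher than the sample average by over 3 SD (cut at about -0.22 in these data, passing the limit was not always enough); inactive = the rest.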
# What was measured:
# [1] = inhibitors of TNFa-induced NFkB p65 translocation, primary screen, imaging, HUVEC, MLSMR starter and 10KST1 sets (AID 438;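 active = inhibition above 20% together with a positive visual image hit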;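 also: compound added about 3h40 before a 20 min TNFalpha stimulation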;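 as to inhibition: signal is the nuclear over cytoplasmic p65 intensity ratio per well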); settings: HUVEC TNFa-induced p65 nuclear translocation; cell count: measured here: nuclei count (cytotoxicity indicator), at 2.08 µM; inhibition: at 2 µM, stronger effect = higher value, 0% TNFa-plus-vehicle, 100% no-TNFa wells
# [2] = inhibitors of E-selectin induction by TNFa, primary screen, imaging, HUVEC, immunofluorescence, MLSMR starter and 10KST1 sets (AID 487;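 active = visually confirmed hit in the image check and inhibition above 20%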;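 as to inhibition: signal is fraction of cell area covered by stained E-selectin grains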;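 as to nuclei count: 100% = median nuclei count of all wells on the same plate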); settings: HUVEC TNFalpha-induced E-selectin immunofluorescence imaging, at 2 µM; inhibition: stronger effect = higher value; nuclei count: measured here: cell number, toxicity
# [3] = DUSP6 inhibitors restoring Erk phosphorylation by chemical complementation, primary imaging in DUSP6-transfected HeLa (AID 609;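 active = compounds giving at least 50% inhibition in the cell-based MKP-3 phosphatase rescue imaging test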;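 as to inhibition: phospho-Erk level distribution per well compared with pooled transfected vehicle control wells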); settings: HeLa MKP-3 transfected, phospho-Erk imaging KS statistic, at 10 µM, cells stimulated with TPA for 15 min
# [4] = target: Dual specificity protein phosphatase 6 (Homo sapiens) (UniProt Q16828); experiment: as above; settings: HeLa MKP-3 transfected, phospho-Erk imaging KS statistic; at 10 µM; stronger effect = higher value; cells stimulated with TPA for 15 min
# Chain of Dual specificity protein phosphatase 6 (Homo sapiens) (Q16828 whole entry, looked up): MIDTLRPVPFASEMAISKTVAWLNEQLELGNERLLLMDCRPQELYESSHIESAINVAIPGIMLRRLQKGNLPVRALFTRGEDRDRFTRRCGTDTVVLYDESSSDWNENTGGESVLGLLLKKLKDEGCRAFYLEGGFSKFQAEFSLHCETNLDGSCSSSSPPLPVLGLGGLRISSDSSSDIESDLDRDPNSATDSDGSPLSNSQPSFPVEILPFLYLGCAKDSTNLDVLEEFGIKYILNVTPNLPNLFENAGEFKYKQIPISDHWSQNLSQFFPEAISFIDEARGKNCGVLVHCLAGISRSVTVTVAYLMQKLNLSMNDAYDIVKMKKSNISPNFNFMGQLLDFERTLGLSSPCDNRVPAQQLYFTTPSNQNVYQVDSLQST
# [5] = target: Voltage-gated potassium channel subunit beta-2 (Rattus norvegicus) (UniProt P62483); experiment: KvBeta enzyme negative modulators, primary screen, biochemical, NADPH fluorescence (AID 622); settings: recombinant KvBeta, 4-cyanobenzaldehyde reduction, at 10 µM, stronger effect = higher value;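 also: slope of raw intensity against log time taken from 70 to 1610 s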
# Chain of Voltage-gated potassium channel subunit beta-2 (Rattus norvegicus) (P62483 whole entry, looked up): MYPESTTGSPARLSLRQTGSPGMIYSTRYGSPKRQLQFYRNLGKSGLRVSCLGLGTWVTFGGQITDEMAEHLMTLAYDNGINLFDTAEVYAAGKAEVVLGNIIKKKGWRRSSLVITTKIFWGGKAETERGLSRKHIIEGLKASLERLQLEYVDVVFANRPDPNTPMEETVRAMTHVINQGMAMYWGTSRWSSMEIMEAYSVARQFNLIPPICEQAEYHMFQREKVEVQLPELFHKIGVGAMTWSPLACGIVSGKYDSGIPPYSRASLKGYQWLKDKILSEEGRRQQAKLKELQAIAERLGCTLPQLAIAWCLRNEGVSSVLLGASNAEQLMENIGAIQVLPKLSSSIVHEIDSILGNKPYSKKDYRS
# [6] = target: Voltage-gated potassium channel subunit beta-2 (Rattus norvegicus) (UniProt P62483); experiment: KvBeta positive modulators, primary screen, biochemical, NADPH fluorescence (AID 623;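 active = NADPH fluorescence slope more negative than the mean of all samples by about 3 SD, 99.7% confidence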;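 also: fluorescence intensity change per second fitted from 20 to 320 s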); settings: Recombinant KvBeta, NADPH fluorescence decrease slope, 10 min; at 10 µM; stronger effect = lower value
# [7] = target: Alpha-2C adrenergic receptor (Homo sapiens) (UniProt P18825); experiment: modulators of alpha2C/GIRK thallium flux, primary screen, cell-based, HEK293 alpha2C/GIRK1/2 (AID 624;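 active = fluorescence slope after compound addition differing from the mean of all screened samples at 99.7% confidence, in either direction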;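 also: slope of fluorescence ratio to pre-addition baseline per second over 15 to 24 s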); settings: thallium flux BTC fluorescence, at 10 µM, actives lie on both sides
# Chain of Alpha-2C adrenergic receptor (Homo sapiens) (P18825 whole entry, looked up): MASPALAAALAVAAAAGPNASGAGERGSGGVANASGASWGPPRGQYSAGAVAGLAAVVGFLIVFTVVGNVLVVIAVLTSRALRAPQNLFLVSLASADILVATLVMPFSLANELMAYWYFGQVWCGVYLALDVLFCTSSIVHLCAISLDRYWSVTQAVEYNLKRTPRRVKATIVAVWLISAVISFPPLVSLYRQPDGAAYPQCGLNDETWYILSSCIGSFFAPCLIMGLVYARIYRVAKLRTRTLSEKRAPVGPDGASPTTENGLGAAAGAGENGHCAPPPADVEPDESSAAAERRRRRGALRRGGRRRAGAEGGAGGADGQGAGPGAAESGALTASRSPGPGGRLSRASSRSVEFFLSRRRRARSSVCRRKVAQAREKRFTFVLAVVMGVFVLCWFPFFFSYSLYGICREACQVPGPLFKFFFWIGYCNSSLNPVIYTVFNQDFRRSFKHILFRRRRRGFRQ
# [8] = inhibitors of larval lipid processing in zebrafish, primary screen, whole organism, PED6 fluorescence, gall bladder and intestine (AID 686;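 active = a full or partial loss of lipid-probe fluorescence in the fish gall bladder, intestine or both, judged by eye; inactive = no fluorescence loss, or compound toxic to the fish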;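 also: larvae 5 to 7 days old with five fish per well; signal comes from phospholipase A2 cleavage of quenched PED6 carried via bile; overnight exposure to compound and PED6 before scoring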); settings: Zebrafish larvae PED6 lipid processing, fluorescence scoring; screened at 20 µM (by protocol)
# Procedure, shortened: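 Doses: 20 µM single dose. Test system: live zebrafish larvae aged 5-7 days, whole organism. Quantity: five larvae per well. Measured by: By-eye fluorescence microscopy. Reagent: ingested quenched lipid PED6 at 100 nM. Read-out: visual per-well fluorescence inhibition score. Times: overnight exposure of larvae to compound plus PED6.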
# [9] = inhibitors of Chlamydomonas gravitaxis, primary screen, whole organism, Chlamydomonas reinhardtii, WT vs cilia-less mutant, absorbance, 96-well (AID 463189;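 active = inhibition at or above 50% relative to wild type and mutant plate controls; inactive = inhibition below 50%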;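 also: 0% = wild type cc124 cells in DMSO and 100% = ciliumless bld1 mutant cells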); settings: OD600 absorbance, 2 days, at 10 µM, stronger effect = higher value
# [10] = measured here: cell density z-score
# [11] = measured here: nuclear c-Myc green intensity z-score
# [12] = measured here: nuclear pErk red intensity z-score, stronger effect = higher value
SMILES,cell count [1],inhibition [1],inhibition [2],nuclei count [2],"z-score [3, 10]","z-score [3, 11]","z-score [3, 12]",inhibition [4],fluorescence slope [5],NADPH fluorescence slope [6],slope [7],outcome [8],inhibition [9]
COc1ccc(CCNc2nc3c(c(=O)n(C)c(=O)n3C)n2C)cc1OC,604,-9.9% (inactive),-63.1% (inactive),146%,1.46,-0.0832,0.95,-4.27% (inactive),-0.425 (inactive),-6e-05 (inactive),0.00693 (inactive),inactive,-4.62% (inactive)
CCOC(=O)c1c(N)sc2c1CCC1C(=O)N(C3CCCCC3)C(=O)C21 (stereo unspecified),593,-15.5% (inactive),-59.6% (inactive),170%,-0.619,-0.159,0.799,-11% (inactive),-0.362 (inactive),-3.1e-06 (inactive),0.0048 (inactive),inactive,-3.12% (inactive)
CC1(C)CC(=O)C(C=NCCN2CCN(C(=O)C34CC5CC(CC(C5)C3)C4)CC2)=C(O)C1,573,-4.4% (inactive),-174% (inactive),144%,-0.458,0.612,-0.352,3.97% (inactive),-0.493 (inactive),-5.1e-05 (inactive),0.00469 (inactive),inactive,4.48% (inactive)
COc1ccc(N2C(=O)CN=C2Nc2nc(C)cc(C)n2)cc1,570,-16.6% (inactive),-179% (inactive),144%,1.15,-0.727,0.0405,1.98% (inactive),-0.509 (inactive),-6.2e-05 (inactive),0.00444 (inactive),inactive,0.296% (inactive)
Cc1ccc(S(=O)(=O)N2CCN(c3nc(C)c4c(c3C#N)CC(C)(C)OC4)CC2)cc1,645,-13.9% (inactive),9.7% (inactive),182%,1,-1.7,0.0451,22.7% (inactive),-0.471 (inactive),-0.000183 (inactive),0.0077 (inactive),inactive,110% (active)
O=c1[nH]c(CN2CCCCC2)nc2c1C1(CCCCC1)Cc1ccccc1-2,374,-4.7% (inactive),-4.9% (inactive),104%,0.315,0.221,-1.87,-4.7% (inactive),-0.395 (inactive),2.4e-05 (inactive),0.0066 (inactive),inactive,-10.4% (inactive)
Cc1ccc2[nH]c3c(c2c1)CCCC3C(N)=O (stereo unspecified),548,-27.5% (inactive),-103% (inactive),183%,-1.12,0.929,-1.27,-16.8% (inactive),-0.508 (inactive),-2.9e-05 (inactive),0.00527 (inactive),inactive,3.14% (inactive)
COc1cc(NC2=CC(=O)CC(C)(C)C2)cc(OC)c1OC,584,-15% (inactive),-72.4% (inactive),141%,-0.351,-0.143,0.715,-1.98% (inactive),-0.488 (inactive),-3.8e-05 (inactive),0.00597 (inactive),inactive,-4.05% (inactive)
COc1ccc(/C(O)=C2/C(=O)C(=O)N(CCN3CCOCC3)C2c2ccccn2)cc1 (stereo unspecified),316,-13.6% (inactive),25.6% (inactive),75.8%,-1.25,0.879,1.18,-7.79% (inactive),-0.44 (inactive),-1.3e-05 (inactive),0.00633 (inactive),inactive,25.9% (inactive)
NC(=O)CSc1nc(N)c2c3c(sc2n1)CCCCC3,620,-15.9% (inactive),47.7% (inactive),164%,-1.12,-0.0373,0.273,-2.29% (inactive),-0.362 (inactive),-6.1e-05 (inactive),0.0046 (inactive),inactive,10.9% (inactive)
Cn1c(=NCC(O)COc2ccccc2)sc2ccccc21 (stereo unspecified),482,7.1% (inactive),-85.2% (inactive),167%,0.424,-0.57,0.805,-8.95% (inactive),-0.367 (inactive),-3.8e-05 (inactive),0.00465 (inactive),inactive,16.2% (inactive)
O=C(CCC1CCCC1)N1CCC(N2CCN(c3ccccc3)CC2)CC1,411,-9.4% (inactive),-188% (inactive),140%,0.947,0.889,-0.837,9.39% (inactive),-0.446 (inactive),4.6e-06 (inactive),0.00549 (inactive),inactive,62.1% (active)
CSc1sc(C(=O)O)c2c1C(=O)CCC2,562,-4.6% (inactive),-163% (inactive),186%,-0.487,1.05,0.511,5.65% (inactive),-0.486 (inactive),-0.000199 (inactive),0.00495 (inactive),inactive,-9.07% (inactive)
COc1ccc(C2C(C#N)=C(SC)NC3=C2C(=O)CC(C)(C)C3)cc1 (stereo unspecified),369,-8.9% (inactive),-30.1% (inactive),156%,1.03,-0.788,1.1,-12.6% (inactive),-0.411 (inactive),-9.7e-05 (inactive),0.00455 (inactive),inactive,27.3% (inactive)
CCOC(=O)c1c(CNCCN(CC)CC)n(C)c2cc(Br)c(OC)cc12,321,3.8% (inactive),-25% (inactive),77.4%,-0.115,0.118,-0.0858,1.75% (inactive),-0.439 (inactive),-8.8e-06 (inactive),0.00617 (inactive),inactive,28.1% (inactive)
COc1ccc(C=NCCCN2CCOCC2)cc1,638,-9.5% (inactive),-363% (inactive),165%,-1.79,-1.02,1.46,-0.159% (inactive),-0.486 (inactive),-8.5e-05 (inactive),0.00493 (inactive),inactive,-6.33% (inactive)
COc1ccc(C2=CC(c3cccc(OC)c3)n3nnnc3N2)cc1 (stereo unspecified),539,-14.8% (inactive),-119% (inactive),145%,2.98,-1.71,-0.495,13.7% (inactive),-0.474 (inactive),-6.4e-05 (inactive),0.00383 (inactive),inactive,6.7% (inactive)
CCN(CC)CCNc1nc(-c2ccco2)c2c(c1C#N)CC(C)(C)OC2,580,-4.5% (inactive),12.3% (inactive),110%,0.832,0.195,0.416,9.82% (inactive),-0.379 (inactive),1.9e-06 (inactive),0.00425 (inactive),inactive,47.8% (inactive)
CC1(C)Cc2c(c(N3CCOCC3)nc3snc(N)c23)CO1,554,-1.3% (inactive),-78.1% (inactive),140%,0.144,-0.616,0.222,1.48% (inactive),-0.281 (inactive),-1.1e-05 (inactive),0.00566 (inactive),inactive,22.3% (inactive)
Nc1nnc(Cc2ccc(Cl)c(Cl)c2)s1,621,2.9% (inactive),33.3% (inactive),174%,0.377,1.31,-0.983,-7.86% (inactive),-0.369 (inactive),-3.6e-05 (inactive),0.00535 (inactive),inactive,2.91% (inactive)
CSC1=Nc2sc3c(c2C2=NCCN12)CC(C)(C)OC3,540,-10.5% (inactive),-3.3% (inactive),176%,-0.539,0.758,-0.378,3.66% (inactive),-0.508 (inactive),-4.5e-05 (inactive),0.00474 (inactive),inactive,64.3% (active)
COc1cccc(/C=C2/CN(C)CC3=C2OC(N)=C(C#N)C3c2cccc(OC)c2)c1 (stereo unspecified),562,-0.3% (inactive),-91.1% (inactive),190%,1.7,-1.04,-1.64,-1.12% (inactive),-0.289 (inactive),4.6e-07 (inactive),0.00546 (inactive),inactive,3.47% (inactive)
CCCCC(C(=O)O)C(C)CC(=O)Nc1cccc(C(=O)O)c1 (stereo unspecified),630,-4.4% (inactive),-102% (inactive),176%,0.159,-1.73,0.323,18.6% (inactive),-0.486 (inactive),-0.000152 (inactive),0.00384 (inactive),inactive,0.959% (inactive)
COc1cc(OC)cc(C(=O)N2CCC(N3CCCCCC3)CC2)c1,372,-26.6% (inactive),-111% (inactive),132%,2.06,-1.95,-0.585,32.7% (inactive),-0.337 (inactive),-2.1e-05 (inactive),0.00559 (inactive),inactive; toxic,29.1% (inactive)
COc1ccc(C(C)=O)cc1CSCCC(=O)O,513,-1.6% (inactive),-82.1% (inactive),175%,1.45,-1.72,-4.2,-5.26% (inactive),-0.349 (inactive),1.8e-05 (inactive),0.00434 (inactive),inactive,0.764% (inactive)
CCOc1nnnc2c1sc1nc(N3CCOCC3)c3c(c12)CC(C)(C)OC3,579,-3.2% (inactive),-78.7% (inactive),116%,-0.458,-0.399,-0.83,-6.86% (inactive),-0.35 (inactive),1.4e-05 (inactive),0.00623 (inactive),inactive,-7.31% (inactive)
Cc1cc(C)c(NC(=O)OCCN2CCOCC2)c(C)c1,581,-17.3% (inactive),-82.2% (inactive),168%,-0.0769,-0.6,1.06,3.56% (inactive),-0.468 (inactive),-7.1e-05 (inactive),0.00577 (inactive),inactive,19.8% (inactive)

# — PubChem BioAssay
